Measured values: PMC6558985 (Nature chemical biology, 2019)

Columns and labels:
[1] = test system: HeLa-N386C cells; assay: Live-cell imaging of GFP-spastin puncta in anaphase, HeLa-N386C; assay type: cell-based, human; settings: 10 µM for 1 hour, 20 min after cleavage furrow ingression
[2] = test system: HeLa-WT cells; assay: CellTiter-Glo cell viability assay; assay type: cell-based, human; settings: 10 µM, 48 h
[3] = test system: HeLa-WT cells; assay: Intercellular bridge analysis; assay type: cell-based, human; settings: 10 µM, 4.5 hours
How it was run: (§1)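 Fixed HeLa Flp-In T-Rex lines expressing GFP-tagged spastin M87e4, either wildtype or N386C. Cells were exposed to 0.1% DMSO or 10 µM test compound for 4.5 h, then stained for acetylated tubulin to mark intercellular bridges and imaged by immunofluorescence. Read-out is the percent of cells with a bridge: >2500 cells per condition, average ± s.d., n = 3.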

[4] = target: T1, Hs-PCH2 (Homo sapiens, UniProt Q15645); assay: Steady-state ATPase activity, NADH-coupled assay, Hs-PCH2; assay type: biochemical; settings: 10 µM, 0.5 mM MgATP, n = 3
T1 sequence (Q15645 1-432): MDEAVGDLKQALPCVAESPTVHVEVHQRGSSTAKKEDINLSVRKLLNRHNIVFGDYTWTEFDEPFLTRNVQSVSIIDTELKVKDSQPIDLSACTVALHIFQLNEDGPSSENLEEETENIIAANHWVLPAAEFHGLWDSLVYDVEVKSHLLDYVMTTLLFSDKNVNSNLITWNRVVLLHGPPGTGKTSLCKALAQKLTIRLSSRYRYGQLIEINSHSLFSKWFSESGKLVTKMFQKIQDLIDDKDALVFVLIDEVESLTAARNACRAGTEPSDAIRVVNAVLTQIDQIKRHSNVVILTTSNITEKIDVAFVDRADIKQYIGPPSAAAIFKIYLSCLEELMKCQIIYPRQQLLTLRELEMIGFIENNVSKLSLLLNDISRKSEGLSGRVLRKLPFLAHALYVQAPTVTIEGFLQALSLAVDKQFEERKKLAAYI
How it was run: (§2)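 Recombinant AAA protein constructs assayed by steady-state ATPase with NADH-coupled read-out at 0.5 mM MgATP, with test compound at 2 µM or 10 µM. Activity is reported as percent of steady-state ATPase activity, average ± s.d., n = 3.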

[5] = target: Xl-katanin (Xenopus laevis, UniProt Q9PUL2); assay: Steady-state ATPase activity, NADH-coupled assay, Xl-katanin; assay type: biochemical, X. laevis; settings: 10 µM, 0.5 mM MgATP, n = 3
How it was run: as §2

[6] = target: T2, Hs-FIGL1 (Homo sapiens, UniProt Q6PIW4); assay: Steady-state ATPase activity, NADH-coupled assay, Hs-FIGL1; assay type: biochemical; settings: 10 µM, 0.5 mM MgATP, n = 3
T2 sequence (Q6PIW4 288-674): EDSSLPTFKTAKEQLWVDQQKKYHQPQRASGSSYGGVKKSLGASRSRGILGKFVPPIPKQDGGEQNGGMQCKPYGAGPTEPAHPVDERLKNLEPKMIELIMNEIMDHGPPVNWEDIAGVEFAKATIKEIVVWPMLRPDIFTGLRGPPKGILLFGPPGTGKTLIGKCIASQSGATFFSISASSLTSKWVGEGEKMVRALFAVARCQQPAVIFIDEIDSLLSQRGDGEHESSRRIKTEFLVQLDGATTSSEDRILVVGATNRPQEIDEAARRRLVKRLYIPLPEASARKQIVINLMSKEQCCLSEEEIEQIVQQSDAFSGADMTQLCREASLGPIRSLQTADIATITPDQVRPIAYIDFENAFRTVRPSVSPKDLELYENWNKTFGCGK
How it was run: as §2

[7] = target: Mm-VCP (Mus musculus, UniProt Q01853, I206V); assay: Steady-state ATPase activity, NADH-coupled assay, Mm-VCP; assay type: biochemical; settings: 10 µM, 0.5 mM MgATP, n = 3
How it was run: as §2

[8] = test system: HeLa-WT cells; assay: Microtubule organization; assay type: cell-based, human; settings: 10 µM, 4 hours
[9] = test system: HeLa-N386C cells; assay: Intercellular bridge analysis; assay type: cell-based, human; settings: 10 µM, 4.5 hours, average ± s.d., n = 3
How it was run: as §1

[10] = target: T3, human VPS4B (Homo sapiens, UniProt O75351); assay: Steady-state ATPase activity, NADH-coupled assay, VPS4B; assay type: biochemical; settings: 1 mM MgATP, n = 3
T3 sequence (O75351 1-444): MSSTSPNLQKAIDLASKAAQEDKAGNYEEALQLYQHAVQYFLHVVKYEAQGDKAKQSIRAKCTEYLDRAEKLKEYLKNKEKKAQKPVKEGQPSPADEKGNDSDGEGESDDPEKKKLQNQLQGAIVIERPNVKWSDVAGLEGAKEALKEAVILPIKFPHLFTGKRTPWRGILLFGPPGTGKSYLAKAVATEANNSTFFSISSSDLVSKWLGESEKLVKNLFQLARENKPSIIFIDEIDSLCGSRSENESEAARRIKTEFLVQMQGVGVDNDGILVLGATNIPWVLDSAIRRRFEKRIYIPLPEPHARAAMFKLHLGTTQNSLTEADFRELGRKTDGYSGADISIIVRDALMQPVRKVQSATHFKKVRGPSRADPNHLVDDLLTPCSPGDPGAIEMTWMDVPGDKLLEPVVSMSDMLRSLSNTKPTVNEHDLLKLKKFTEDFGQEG

[11] = test system: Hs-spastin-N386C; assay: Steady-state ATPase activity, NADH-coupled assay, Hs-spastin N386C; assay type: biochemical, human; settings: 1 mM MgATP

Chain of Xl-katanin (Q9PUL2 whole entry): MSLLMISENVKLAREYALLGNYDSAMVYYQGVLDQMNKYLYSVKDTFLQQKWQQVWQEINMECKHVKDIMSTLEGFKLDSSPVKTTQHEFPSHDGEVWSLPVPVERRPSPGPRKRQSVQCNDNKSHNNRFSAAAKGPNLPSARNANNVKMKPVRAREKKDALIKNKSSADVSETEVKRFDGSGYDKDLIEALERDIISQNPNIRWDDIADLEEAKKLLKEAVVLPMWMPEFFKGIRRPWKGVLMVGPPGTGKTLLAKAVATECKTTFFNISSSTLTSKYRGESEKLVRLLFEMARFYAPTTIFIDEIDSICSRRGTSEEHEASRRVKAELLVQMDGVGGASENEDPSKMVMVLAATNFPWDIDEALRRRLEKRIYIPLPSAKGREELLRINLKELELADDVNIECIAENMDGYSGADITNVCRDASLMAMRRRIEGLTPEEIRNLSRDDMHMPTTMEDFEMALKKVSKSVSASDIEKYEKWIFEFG
Chain of Mm-VCP (Q01853 whole entry I206V): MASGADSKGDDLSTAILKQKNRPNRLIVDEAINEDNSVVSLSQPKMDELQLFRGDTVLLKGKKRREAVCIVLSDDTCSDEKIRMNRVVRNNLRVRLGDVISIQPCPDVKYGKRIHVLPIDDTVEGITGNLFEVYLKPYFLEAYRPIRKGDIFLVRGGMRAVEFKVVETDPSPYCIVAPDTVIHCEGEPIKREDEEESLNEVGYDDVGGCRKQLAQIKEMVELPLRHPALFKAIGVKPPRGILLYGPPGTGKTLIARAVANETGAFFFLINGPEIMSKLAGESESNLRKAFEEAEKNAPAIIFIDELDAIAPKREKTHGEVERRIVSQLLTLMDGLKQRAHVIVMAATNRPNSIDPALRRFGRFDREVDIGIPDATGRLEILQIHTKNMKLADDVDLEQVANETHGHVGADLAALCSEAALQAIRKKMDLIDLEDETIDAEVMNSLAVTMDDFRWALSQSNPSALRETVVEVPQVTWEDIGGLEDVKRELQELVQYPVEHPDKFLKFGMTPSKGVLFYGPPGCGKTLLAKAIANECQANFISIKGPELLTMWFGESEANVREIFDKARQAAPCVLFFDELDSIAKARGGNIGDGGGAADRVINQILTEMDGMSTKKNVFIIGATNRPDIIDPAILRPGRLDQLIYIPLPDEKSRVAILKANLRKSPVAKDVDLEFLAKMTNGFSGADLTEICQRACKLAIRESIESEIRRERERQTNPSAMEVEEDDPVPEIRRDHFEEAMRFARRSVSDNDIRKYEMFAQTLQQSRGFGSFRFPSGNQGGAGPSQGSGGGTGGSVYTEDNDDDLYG

Compound: CC(C)[C@@H]1CN(c2nc(Nc3cc(C(C)(C)C)[nH]n3)c3cc[nH]c3n2)CCN1 [spastazoline, (R)-N-(5-(tert-butyl)-1H-pyrazol-3-yl)-2-(3-isopropylpiperazin-1-yl)-7H-pyrrolo[2,3-d]pyrimidin-4-amine]
- increase in GFP-spastin dots in HeLa-N386C with respect to wildtype [1]: 1.6 fold
- number of GFP-spastin dots, HeLa-N386C ([1]; average ± s.e.m.): 8 ± 3
- viability of HeLa cells [2]: did not impact the viability
- increase in number of cells with intercellular bridges compared to DMSO control, HeLa-WT [3]: ~ 2 fold
- percent of cells with an intercellular bridge, HeLa-WT ([3]; average ± s.d., n = 3): 25.2 ± 1.4%
- inhibition of Hs-PCH2 ATPase activity [4]: did not appreciably inhibit
- inhibition of Xl-katanin ATPase activity [5]: did not appreciably inhibit
- inhibition of Hs-FIGL1 ATPase activity [6]: did not appreciably inhibit
- inhibition of Mm-VCP ATPase activity [7]: did not appreciably inhibit
- organization of microtubules [8]: did not result in overt changes in the organization of microtubules
- percent of cells with an intercellular bridge, HeLa-N386C [9]: 13.6 ± 1.4%
- inhibition of ATPase activity of recombinant human VPS4 [10]: did not inhibit ATPase activity
- potency on Hs-spastin-N386C relative to wildtype (less potent) [11]: > 100 fold
